Consider two compounds from article PMC5828885 (The Journal of investigative dermatology, 2017).

Data set [1] concerns mice. In kind it is in vivo, mice (Balb/c and C57BL/6). As to conditions: 10mg/kg/day, 3-4 weeks; for Skin pigmentation (visual): mice, drug powder feed diet; for Skin pigmentation (OD values, 480nm and 535nm filters): mouse ears, n=3, p<0.01 vs untreated. A digest of the protocol: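 Balb/c and C57BL/6 mice, 4-5 weeks old, fed ad libitum a drug powder diet targeting an oral dose equivalent of 10mg/kg/day for 3-4 weeks; untreated mice as controls. Ears were photographed by phone camera through single-band bandpass filters (480, 535, 623nm), flash/HDR off, no editing filters. Reflectance was quantified by image analysis (drug powder n=7, untreated n=3); one-way ANOVA, Tukey's HSD.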

The test system of data set [2] is mice. The data set is described as follows: Multi-parameter microscopic imaging of tissue cryosections for CLDIs. In kind it is in vivo, mice (Balb/c and C57BL/6). The note with it: 10mg/kg/day, 3-4 weeks. A digest of the protocol: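 Mice (4-5 weeks old) received a 10mg/kg/day-equivalent drug diet for 3-4 weeks, then were CO2-euthanized. Liver, spleen and ears were washed in cold PBS, embedded in OCT, frozen at -80°C and cryosectioned at 5 μm. Sections were imaged by brightfield, Cy5 fluorescence and LC-PolScope polarization (dichroism, 623nm-filtered illumination) and compared with untreated tissue.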

The nature of data set [3]: Quantification of CFZ in tissues of treated mice. It counts as in vivo, mice (Balb/c and C57BL/6). As to conditions: 10mg/kg/day oral, 3-4 weeks. In a few lines:
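4–5-week-old mice fed the test compound ad libitum in powdered chow; liver, spleen and ears (skin) harvested and rinsed in cold PBS. Tissue homogenized (sonication, or mechanical for ear) in RIPA with protease inhibitors, spun 15000 rpm, 4°C, 5 min. Supernatant extracted with xylenes, then 9M H2SO4 (each triplicate). A540−A750 against a 9M H2SO4 standard curve, normalized to organ weight.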

The conditions of data set [4]: ref Baik et al., 2013; cited from earlier work.
The nature of data set [5]: LogP and LogD determination, 1-octanol/phosphate buffer partitioning. In kind it is physicochemical. A digest of the protocol:
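Shake-flask partitioning in phosphate buffer pH 3/1-octanol 1:1 (v/v) at 25°C, thermostatted water bath, magnetic stirring for 24 h to equilibrate. Compound was introduced in organic solvent at maximum solubility. Both layers were assayed spectrophotometrically at 285nm against a standard curve. The apparent partition coefficient was converted to LogP and LogD (pH 7.4) by published equations.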

A short description of data set [6]: In vitro assay for HCl salt precipitation in simulated lysosomal conditions. As to conditions: for Solubility behaviour in solution A (no chloride): compared with DMSO; for Precipitates by brightfield and Cy5 fluorescence microscopy in solution B: pH 4.5, 100mM chloride. In kind it is physicochemical. In a few lines: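 Lysosome-mimic buffers: 10mM sodium acetate pH 4.5 with 10mM CTAB (Solution A), plus 100mM NaCl (Solution B). A 7mM DMSO stock was added 1:100 into each buffer and shaken 2.5 h at varying speeds. Absorbance at 285nm was read against a buffer-plus-DMSO baseline; a decrease was taken as precipitation. Precipitate was imaged by brightfield and Cy5 fluorescence microscopy.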

The subject of the next data set is patients. As to conditions: leprosy or MDR-TB patients; ref Maia et al., 2013, Tang et al., 2015; cited from earlier work.
[7] abbreviates: pH 4.5, 10 mM CTAB, 100mM chloride.

What is called logP is the decadic logarithm of the partition coefficient of the neutral form, usually between octanol and water. A high value points to higher lipophilicity. Broadly, the logD is the decadic logarithm of the distribution of all forms, ionised or not, between an organic phase and buffer at a given pH. Low values mean lower lipophilicity, high ones higher lipophilicity. Consider `CC(C)/N=c1\cc2n(-c3ccc(Cl)cc3)c3ccccc3nc-2cc1Nc1ccc(Cl)cc1` [CFZ, Clofazimine], for which, in the data set with mice [1], the “Skin pigmentation (visual)” value was “visually evident”; the “Skin pigmentation (OD values, 480nm and 535nm filters)” value was “significantly higher than the untreated group”. The “CLDIs in skin sections” value with mice [2] is “did not contain CLDIs”. Further, the “CLDIs in liver and spleen” value in the data set on mice [2] (brightfield, fluorescence, diattenuation) is “CLDIs were observed”. Further, the “Tissue concentration of the drug in skin” value in data set [3] (n=3, mean ± SD) is given as 0.16 ± 0.04 mg/g. In addition, in data set [3] (n=4, mean ± SD), the “Tissue concentration of the drug in liver” value worked out at 2.37 ± 0.62 mg/g and the “Tissue concentration of the drug in spleen” value is 4.34 ± 0.41 mg/g. The “Concentration found in adipose tissue” value in data set [4] was 0.74 mgCFZ/gFat. Besides, the logP at 24 h in data set [5] (1-octanol/phosphate buffer 1:1 (v/v), pH 3) was determined as 7.66. For the same compound, in data set [5] (1-octanol/phosphate buffer, pH 7.4), the logD at 24 h is 5.76. Further, in data set [6] (setting [7]), the “Decrease in absorbance (285nm) in solution B” value was 4 fold and the “Precipitation as hydrochloride salt in solution B” value is on record as “precipitates out as hydrochloride salt”. Besides, the “Solubility behaviour in solution A (no chloride)” value in data set [6] (pH 4.5, 10 mM CTAB) is “remained soluble”. The “Precipitates by brightfield and Cy5 fluorescence microscopy in solution B” value in data set [6] is listed as “precipitates as a HCl salt form”. The “Patients with skin pigmentation” value in the data set on patients is “more than 94%”.
`OCCN=c1cc2n(-c3ccc(Cl)cc3)c3ccccc3nc-2cc1Nc1ccc(Cl)cc1` [compound 568]: in the data set on mice [1], the “Skin pigmentation (visual)” value is recorded as “visually evident”; the “Skin pigmentation (OD values, 480nm and 535nm filters)” value was “identical level of pigmentation as CFZ treated mice”. In the data set with mice [2] (liver, spleen, skin), the “CLDIs accumulation in all tissues” value is listed as “no evidence of CLDIs accumulation”. In data set [5] (1-octanol/phosphate buffer pH 3, 25°C, 24 hours, mean, n=3), the LogP was 6.69 ^2. The “LogD @ pH 7.4” value in data set [5] (pH 7.4, from the apparent partition coefficient, 25°C, mean, n=3) is recorded as 5.42 ^3. Besides, in data set [6] (setting [7]), the “Precipitation as hydrochloride salt in solution B” value was “remains in solution”. The “Solubility behaviour in solution A (no chloride)” value in data set [6] (pH 4.5, 10 mM CTAB) was “remained soluble”. In data set [6], the “Precipitates by brightfield and Cy5 fluorescence microscopy in solution B” value is reported as “no precipitates were observed”.
